{"source": "ChEMBL document CHEMBL4715736", "about": "“Identification of anticancer agents based on the thieno[2,3-b]pyridine and 1H-pyrazole molecular scaffolds” (2016)", "assay_type_in_all_cases": "functional", "key": {"MCF7 [1]": {"system": "MCF7", "experiment": "Growth inhibition of human MCF7 cells incubated for 48 hrs by sulforhodamine B assay", "how_it_was_run": "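NCI60 panel at the NCI Developmental Therapeutics Program. Only compounds active in the 10 µM screen went to dose-response testing. GI50, the concentration giving 50% of maximal inhibition of proliferation, and TGI, the concentration giving total growth inhibition, were derived from the dose-response curves.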"}, "SF-539 [2]": {"system": "SF-539", "experiment": "Growth inhibition of human SF-539 cells assessed as cell growth at 100 uM incubated for 48 hrs by sulforhodamine B assay relative to control", "conditions": "read-out: Activity"}, "SK-OV-3": {"system": "SK-OV-3", "experiment": "Growth inhibition of human SK-OV-3 cells assessed as cell growth at 0.01 uM incubated for 48 hrs by sulforhodamine B assay relative to control", "conditions": "read-out: Activity"}, "TK-10": {"system": "TK-10", "experiment": "Growth inhibition of human TK-10 cells assessed as cell growth at 100 uM incubated for 48 hrs by sulforhodamine B assay relative to control", "conditions": "read-out: Activity"}, "HOP-62": {"system": "HOP-62", "experiment": "Growth inhibition of human HOP-62 cells assessed as cell growth at 1 uM incubated for 48 hrs by sulforhodamine B assay relative to control", "conditions": "read-out: Activity"}, "T47D": {"system": "T47D", "experiment": "Growth inhibition of human T47D cells assessed as cell growth at 0.1 uM incubated for 48 hrs by sulforhodamine B assay relative to control", "conditions": "read-out: Activity"}, "RXF 393 [3]": {"system": "RXF 393", "experiment": "Growth inhibition of human RXF 393 cells assessed as cell growth at 0.01 uM incubated for 48 hrs by sulforhodamine B assay relative to control", "conditions": "read-out: Activity"}, "RXF 393 [4]": {"system": "RXF 393", "experiment": "Growth inhibition of human RXF 393 cells assessed as cell growth at 0.1 uM incubated for 48 hrs by sulforhodamine B assay relative to control", "conditions": "read-out: Activity"}, "SF-295": {"system": "SF-295", "experiment": "Growth inhibition of human SF-295 cells incubated for 48 hrs by sulforhodamine B assay", "how_it_was_run": "(§1)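 NCI DTP 60-line human tumour panel. Dose-response curves were run only for ligands active in the initial 10 µM screen. GI50 (concentration giving 50% of maximal inhibition of proliferation) and TGI (concentration giving total growth inhibition) were derived from these curves.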"}, "SK-MEL-2 [5]": {"system": "SK-MEL-2", "experiment": "Growth inhibition of human SK-MEL-2 cells assessed as cell growth at 0.01 uM incubated for 48 hrs by sulforhodamine B assay relative to control", "conditions": "read-out: Activity"}, "SF-539 [6]": {"system": "SF-539", "experiment": "Growth inhibition of human SF-539 cells incubated for 48 hrs by sulforhodamine B assay", "how_it_was_run": "as §1"}, "SW-620": {"system": "SW-620", "experiment": "Growth inhibition of human SW-620 cells incubated for 48 hrs by sulforhodamine B assay", "how_it_was_run": "as §1"}, "NCI-H522": {"system": "NCI-H522", "experiment": "Growth inhibition of human NCI-H522 cells assessed as cell growth at 1 uM incubated for 48 hrs by sulforhodamine B assay relative to control", "conditions": "read-out: Activity"}, "RPMI-8226": {"system": "RPMI-8226", "experiment": "Growth inhibition of human RPMI-8226 cells assessed as cell growth at 0.01 uM incubated for 48 hrs by sulforhodamine B assay relative to control", "conditions": "read-out: Activity"}, "MDA-MB-468": {"system": "MDA-MB-468", "experiment": "Growth inhibition of human MDA-MB-468 cells assessed as cell growth at 0.01 uM incubated for 48 hrs by sulforhodamine B assay relative to control", "conditions": "read-out: Activity"}, "MOLT-4": {"system": "MOLT-4", "experiment": "Growth inhibition of human MOLT-4 cells assessed as cell growth at 0.1 uM incubated for 48 hrs by sulforhodamine B assay relative to control", "conditions": "read-out: Activity"}, "A498 [7]": {"system": "A498", "experiment": "Growth inhibition of human A498 cells assessed as cell growth at 0.01 uM incubated for 48 hrs by sulforhodamine B assay relative to control", "conditions": "read-out: Activity", "how_it_was_run": "(§2)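 NCI Developmental Therapeutics Program NCI60 panel. Compounds that were active in the 10 µM one-dose screen went on to dose–response testing. Growth at each concentration is expressed relative to untreated control (100%). GI50 (concentration giving 50% of maximal inhibition of proliferation) and TGI (concentration giving total growth inhibition) were derived from the curves.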"}, "A498 [8]": {"system": "A498", "experiment": "Growth inhibition of human A498 cells incubated for 48 hrs by sulforhodamine B assay", "how_it_was_run": "as §2"}, "U-251": {"system": "U-251", "experiment": "Growth inhibition of human U-251 cells assessed as cell growth at 100 uM incubated for 48 hrs by sulforhodamine B assay relative to control", "conditions": "read-out: Activity"}, "MCF7 [9]": {"system": "MCF7", "experiment": "Growth inhibition of human MCF7 cells assessed as cell growth at 1 uM incubated for 48 hrs by sulforhodamine B assay relative to control", "conditions": "read-out: Activity"}, "SK-MEL-2 [10]": {"system": "SK-MEL-2", "experiment": "Growth inhibition of human SK-MEL-2 cells assessed as cell growth at 0.1 uM incubated for 48 hrs by sulforhodamine B assay relative to control", "conditions": "read-out: Activity"}, "A549": {"system": "A549", "experiment": "Growth inhibition of human A549/ATCC cells assessed as cell growth at 0.01 uM incubated for 48 hrs by sulforhodamine B assay relative to control", "conditions": "read-out: Activity", "how_it_was_run": "as §2"}, "NCI-H322M [11]": {"system": "NCI-H322M", "experiment": "Growth inhibition of human NCI-H322M cells assessed as cell growth at 1 uM incubated for 48 hrs by sulforhodamine B assay relative to control", "conditions": "read-out: Activity"}, "M14": {"system": "M14", "experiment": "Growth inhibition of human M14 cells assessed as cell growth at 0.1 uM incubated for 48 hrs by sulforhodamine B assay relative to control", "conditions": "read-out: Activity"}, "NCI-H460": {"system": "NCI-H460", "experiment": "Growth inhibition of human NCI-H460 cells assessed as cell growth at 1 uM incubated for 48 hrs by sulforhodamine B assay relative to control", "conditions": "read-out: Activity"}, "UO-31": {"system": "UO-31", "experiment": "Growth inhibition of human UO-31 cells assessed as cell growth at 0.01 uM incubated for 48 hrs by sulforhodamine B assay relative to control", "conditions": "read-out: Activity"}, "NCI-H322M [12]": {"system": "NCI-H322M", "experiment": "Growth inhibition of human NCI-H322M cells assessed as cell growth at 100 uM incubated for 48 hrs by sulforhodamine B assay relative to control", "conditions": "read-out: Activity"}, "MDA-MB-435": {"system": "MDA-MB-435", "experiment": "Growth inhibition of human MDA-MB-435 cells assessed as cell growth at 100 uM incubated for 48 hrs by sulforhodamine B assay relative to control", "conditions": "read-out: Activity"}, "Hs-578T": {"system": "Hs-578T", "experiment": "Growth inhibition of human Hs-578T cells assessed as cell growth at 0.1 uM incubated for 48 hrs by sulforhodamine B assay relative to control", "conditions": "read-out: Activity"}, "COLO 205": {"system": "COLO 205", "experiment": "Growth inhibition of human COLO 205 cells assessed as cell growth at 1 uM incubated for 48 hrs by sulforhodamine B assay relative to control", "conditions": "read-out: Activity", "how_it_was_run": "as §2"}, "LOX IMVI": {"system": "LOX IMVI", "experiment": "Growth inhibition of human LOX IMVI cells assessed as cell growth at 0.1 uM incubated for 48 hrs by sulforhodamine B assay relative to control", "conditions": "read-out: Activity"}, "HCC 2998": {"system": "HCC 2998", "experiment": "Growth inhibition of human HCC 2998 cells assessed as cell growth at 100 uM incubated for 48 hrs by sulforhodamine B assay relative to control", "conditions": "read-out: Activity", "how_it_was_run": "as §2"}, "UACC-257": {"system": "UACC-257", "experiment": "Growth inhibition of human UACC-257 cells assessed as cell growth at 0.01 uM incubated for 48 hrs by sulforhodamine B assay relative to control", "conditions": "read-out: Activity"}, "OVCAR-8": {"system": "OVCAR-8", "experiment": "Growth inhibition of human OVCAR-8 cells assessed as cell growth at 0.1 uM incubated for 48 hrs by sulforhodamine B assay relative to control", "conditions": "read-out: Activity"}, "[13]": {"conditions": "read-out: LC50 (the source's name)"}}, "data": [{"smiles": "CCc1ccccc1NC(=O)c1sc2nc3c(cc2c1N)C(=O)CCC3", "values": [{"measurement": "GI50", "setting": "MCF7 [1]", "result": 0.312, "unit": "µM"}, {"measurement": "TGI", "setting": "MCF7 [1]", "result": "> 100", "unit": "µM"}, {"measurement": "CC50", "setting": "MCF7 [1]; [13]", "result": "> 100", "unit": "µM"}, {"measurement": "growth at 100 µM", "setting": "SF-539 [2]", "result": -34, "unit": "%"}, {"measurement": "growth at 0.01 µM", "setting": "SK-OV-3", "result": 104, "unit": "%"}, {"measurement": "growth at 100 µM", "setting": "TK-10", "result": 13, "unit": "%"}, {"measurement": "growth at 1 µM", "setting": "HOP-62", "result": 33, "unit": "%"}, {"measurement": "growth at 0.1 µM", "setting": "T47D", "result": 102, "unit": "%"}, {"measurement": "growth at 0.01 µM", "setting": "RXF 393 [3]", "result": 94, "unit": "%"}, {"measurement": "growth at 0.1 µM", "setting": "RXF 393 [4]", "result": 66, "unit": "%"}, {"measurement": "GI50", "setting": "SF-295", "result": 0.257, "unit": "µM"}, {"measurement": "LC50 (concentration killing 50% of cells)", "setting": "SF-295", "result": "> 100", "unit": "µM"}, {"measurement": "TGI", "setting": "SF-295", "result": "≥ 100", "unit": "µM"}, {"measurement": "growth at 0.01 µM", "setting": "SK-MEL-2 [5]", "result": 108, "unit": "%"}, {"measurement": "GI50", "setting": "SF-539 [6]", "result": 0.335, "unit": "µM"}, {"measurement": "TGI", "setting": "SF-539 [6]", "result": 2.69, "unit": "µM"}, {"measurement": "CC50", "setting": "SF-539 [6]; [13]", "result": "> 100", "unit": "µM"}, {"measurement": "GI50", "setting": "SW-620", "result": 0.322, "unit": "µM"}, {"measurement": "LC50 (concentration killing 50% of cells)", "setting": "SW-620", "result": "> 100", "unit": "µM"}, {"measurement": "TGI", "setting": "SW-620", "result": "> 100", "unit": "µM"}, {"measurement": "growth at 1 µM", "setting": "NCI-H522", "result": 34, "unit": "%"}, {"measurement": "growth at 0.01 µM", "setting": "RPMI-8226", "result": 100, "unit": "%"}, {"measurement": "growth at 0.01 µM", "setting": "MDA-MB-468", "result": 91, "unit": "%"}, {"measurement": "growth at 0.1 µM", "setting": "MOLT-4", "result": 103, "unit": "%"}, {"measurement": "growth at 0.01 µM", "setting": "A498 [7]", "result": 80, "unit": "%"}, {"measurement": "GI50", "setting": "A498 [8]", "result": 0.18, "unit": "µM"}, {"measurement": "TGI", "setting": "A498 [8]", "result": 4, "unit": "µM"}, {"measurement": "CC50", "setting": "A498 [8]; [13]", "result": "> 100", "unit": "µM"}, {"measurement": "growth at 100 µM", "setting": "U-251", "result": -15, "unit": "%"}, {"measurement": "growth at 1 µM", "setting": "MCF7 [9]", "result": 17, "unit": "%"}, {"measurement": "growth at 0.1 µM", "setting": "SK-MEL-2 [10]", "result": 104, "unit": "%"}, {"measurement": "growth at 0.01 µM", "setting": "A549", "result": 97, "unit": "%"}, {"measurement": "growth at 1 µM", "setting": "NCI-H322M [11]", "result": 40, "unit": "%"}, {"measurement": "growth at 0.1 µM", "setting": "M14", "result": 78, "unit": "%"}, {"measurement": "growth at 1 µM", "setting": "NCI-H460", "result": 9, "unit": "%"}, {"measurement": "growth at 0.01 µM", "setting": "UO-31", "result": 90, "unit": "%"}, {"measurement": "growth at 100 µM", "setting": "NCI-H322M [12]", "result": 23, "unit": "%"}, {"measurement": "growth at 100 µM", "setting": "MDA-MB-435", "result": -48, "unit": "%"}, {"measurement": "growth at 0.1 µM", "setting": "Hs-578T", "result": 80, "unit": "%"}, {"measurement": "growth at 1 µM", "setting": "COLO 205", "result": -34, "unit": "%"}, {"measurement": "growth at 0.1 µM", "setting": "LOX IMVI", "result": 95, "unit": "%"}, {"measurement": "growth at 100 µM", "setting": "HCC 2998", "result": 3, "unit": "%"}, {"measurement": "growth at 0.01 µM", "setting": "UACC-257", "result": 93, "unit": "%"}, {"measurement": "growth at 0.1 µM", "setting": "OVCAR-8", "result": 97, "unit": "%"}]}]}
